Results as given in PMC10926215 (The Journal of Biological Chemistry, 2024).
One block for each compound: values may come before it. Square brackets hold non-standard residues; d marks the D form. Peptide text beside a SMILES is read from it. pS = N[C@@H](COP(=O)(O)O)C(=O)O

Tests used:
[1] = tested on: PDE8A–14-3-3ζ interaction; assay: Co-immunoprecipitation of PDE8A with HA-14-3-3ζ in treated HEK293T cells; assay type: cell-based, human; details: for change of PDE8A–14-3-3ζ interaction, PKC activator/inhibitor: 1 μM, Fig. 3B
[2] = target: T1, 14-3-3ζ protein (Homo sapiens, UniProt P63104); assay: 31P NMR titration of KA14P with 14-3-3ζ protein; assay type: binding
T1 sequence (P63104 1-245): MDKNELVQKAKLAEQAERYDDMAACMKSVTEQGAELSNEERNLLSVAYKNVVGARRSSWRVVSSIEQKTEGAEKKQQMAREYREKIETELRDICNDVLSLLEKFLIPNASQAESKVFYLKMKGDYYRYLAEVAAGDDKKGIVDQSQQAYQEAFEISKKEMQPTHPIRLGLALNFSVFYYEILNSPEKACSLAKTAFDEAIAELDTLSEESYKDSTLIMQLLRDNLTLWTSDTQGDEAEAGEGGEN
Summary of the method: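 Human 14-3-3ζ expressed from pQE30 in E. coli M15 (0.5 mM IPTG, 3 h, 37 °C), Ni-NTA purified, and stored in 10 mM phosphate pH 6.1 with 50 mM NaCl. Peptide held at 500 μM. Spectra taken with 512 scans, 16 dummy scans and a 10 s recycle delay. A 20 Hz exponential line broadening was applied before Fourier transformation.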

[3] = tested on: PDE8A; details: background statement; ref not stated; cited from earlier work
[4] = target: KA14P (phosphorylated PDE8A peptide) (human); assay: NMR titration
[5] = tested on: DN-PDE8A (D726A)–14-3-3ζ interaction; assay: Co-immunoprecipitation of DN-PDE8A with HA-14-3-3ζ in treated HEK293T cells; assay type: cell-based, human; details: forskolin 100 μM, 15 min; Fig. 3D
[6] = tested on: D726A PDE8A mutant (DN-PDE8A); details: cited from earlier work
[7] = target: 14-3-3ζ (UniProt P63104); assay: co-IP, anti-HA IP, Myc/FLAG blot; details: reference: wild type PDE8A; sites S359

Compound: CN(C)CCCn1cc(C2=C(c3c[nH]c4ccccc34)C(=O)NC2=O)c2ccccc21 [GX109203X]
change of PDE8A–14-3-3ζ interaction, PKC activator/inhibitor ([1]; 15 min): no change of interaction

Compound: CC(C)C[C@H](NC(=O)[C@H](COP(=O)(O)O)NC(=O)CNC(=O)[C@H](CCCCN)NC(=O)[C@H](CCCNC(=N)N)NC(=O)[C@H](CCCNC(=N)N)NC(=O)[C@H](CC(=O)O)NC(=O)[C@@H](N)CCCCN)C(=O)N[C@@H](CC(=O)O)C(=O)N[C@H](C(=O)N[C@@H](CCCCN)C(=O)N[C@@H](C)C(=O)N[C@H](C(=O)N[C@@H](C)C(=O)O)C(C)C)C(C)C [KA14P] (H-KDRRKG[pS]LDVKAVA-OH)
Kd [2]: 11.3 ± 0.18 µM

Compound: insulin: human insulin; activator of PI3K
PDE8A–14-3-3ζ interaction, activator of PI3K ([1]; 200 μM, 30 min, Fig. 3C): remained unchanged

Compound: COc1ccc(Cl)c(Nc2nc3ccccc3nc2NS(=O)(=O)c2cccc(NC(=O)C(C)(C)N)c2)c1 [pilaralisib]
PDE8A–14-3-3ζ interaction, inhibitor of PI3K ([1]; 100 μM, 30 min, Fig. 3C): remained unchanged

Compound: CC(C)Cn1c(=O)n(C)c(=O)c2[nH]cnc21 [IBMX, 3-isobutyl-1-methylxanthine]
sensitivity of PDE8A to inhibitor [3]: insensitive

Kd [4]: 11.3 µM
Compound: purified recombinant 14-3-3ζ (from UniProt P63104 1-245) (natural protein)

Compound: C=C[C@@]1(C)CC(=O)[C@]2(O)[C@@]3(C)[C@@H](O)CCC(C)(C)[C@@H]3[C@H](O)[C@H](OC(C)=O)[C@@]2(C)O1 [forskolin]
interaction of DN-PDE8A with 14-3-3ζ [5]: increased further | association of PDE8A and 14-3-3ζ, PKA activator ([1]; 100 μM, 15 min, serum-free, anti-HA IP, at least three repeats, Fig. 3A): increased association | phosphorylation of DN-PDE8A by PKA following treatment [6]: rapidly phosphorylated

binding against the reference [7]: lost
Compound: PDE8A (phosphodiesterase 8A) (from UniProt O60658) S359A

Compound: CCCCCCCCCCCCCC(=O)O[C@@H]1[C@@H](C)[C@@]2(O)[C@@H](C=C(CO)C[C@]3(O)C(=O)C(C)=C[C@@H]23)[C@@H]2C(C)(C)[C@]12OC(C)=O [PMA, phorbol 12-myristate 13-acetate]
change of PDE8A–14-3-3ζ interaction, PKC activator/inhibitor ([1]; 15 min): no change of interaction

Compound: O=S(=O)(NCCNC/C=C/c1ccc(Br)cc1)c1cccc2cnccc12 [H89]
association of PDE8A and 14-3-3ζ, PKA inhibitor ([1]; 100 μM, 15 min pretreatment, then forskolin 100 μM, 15 min, anti-HA IP, Fig. 3A): association decreased
